Each block holds one compound with its values, some of them ahead of it.
Assays:
Right cardiac atrium [1] = experiment: Negative chronotropic activity in guinea pig spontaneously beating right atrium assessed as decrease in atrial rate; assay type: tissue-based; settings: Cavia porcellus
[2] = target: T1, Voltage-gated L-type calcium channel (Homo sapiens, UniProt Q13936+Q13698+Q01668+O60840); experiment: Inhibition of voltage-dependent L-type calcium channel in human SH-SY5Y cells assessed as protection against glutamate-induced excitotoxicity by measuring recovery of cell viability at 20 uM measured after 24 hrs by alamar blue-based fluorescence method relative to control
Left cardiac atrium [3] = experiment: Negative inotropic activity in guinea pig left atrium assessed as decrease in developed tension at 10^-6 M relative to control; assay type: ADME, tissue-based, Cavia porcellus; parameters: scale not given: the % may be the effect or the level left; settings: 1 µM
[4] = target: T1, Voltage-gated L-type calcium channel; experiment: (§1) Inhibition of voltage-dependent L-type calcium channel in human U373MG cells assessed as protection against oxygen glucose deprivation/reperfusion-induced injury by measuring recovery of cell viability at 1 uM administered at onset of reperfusion period measured after 16 hrs by alamar blue assay relative to control; assay type: cell-based
Summary of the method: (§2)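 U-373 MG astrocytoma cells seeded at 30000 cells/ml and grown 24 or 48 h (37 °C/5% CO2). OGD: 24 h at 37 °C in glucose-free DMEM pre-bubbled with 95% N2/5% CO2, in a sealed nitrogen-flushed chamber. Then 16 h reperfusion in normal medium; compounds added at reperfusion, diluted from DMSO stock (DMSO ≤0.1%). Viability by alamarBlue, 4 h at 37 °C, fluorescence ex 530–560/em 590 nm. Expressed as % recovery from injury, mean ± S.E. of ≥3 experiments in sixuplicate.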

[5] = target: T1, Voltage-gated L-type calcium channel; experiment: as §1, with “at 20” for “at 1”; assay type: cell-based; summary of the method: as §2
Right cardiac atrium [6] = experiment: Negative chronotropic activity in guinea pig spontaneously beating right atrium assessed as decrease in atrial rate at 5 x 10^-5 M relative to control; assay type: tissue-based, Cavia porcellus; parameters: scale not given: the % may be the effect or the level left; settings: 50 µM
Aorta [7] = experiment: Inhibition of calcium-induced contraction in K+-depolarized guinea pig aortic strips at 10^-4 M relative to control; assay type: tissue-based; settings: Cavia porcellus
[8] = target: T1, Voltage-gated L-type calcium channel; experiment: Inhibition of voltage-dependent L-type calcium channel in human SH-SY5Y cells assessed as protection against glutamate-induced excitotoxicity by measuring recovery of cell viability at 1 uM measured after 24 hrs by alamar blue-based fluorescence method relative to control
Right cardiac atrium [9] = experiment: Negative chronotropic activity in guinea pig spontaneously beating right atrium assessed as decrease in atrial rate at 10^-5 M relative to control; assay type: ADME, tissue-based, Cavia porcellus; parameters: scale not given: the % may be the effect or the level left; settings: 10 µM
[10] = Selectivity ratio of EC50 for negative chronotropic activity in guinea pig spontaneously beating right atrium to EC50 for negative inotropic activity in guinea pig left atrium; assay type: ADME, tissue-based, Cavia porcellus
Left cardiac atrium [11] = experiment: Negative inotropic activity in guinea pig left atrium assessed as decrease in developed tension at 5 x 10^-6 M relative to control; assay type: ADME, tissue-based, Cavia porcellus; parameters: scale not given: the % may be the effect or the level left; settings: 5 µM
[12] = target: T2, Voltage-gated L-type calcium channel (Rattus norvegicus, UniProt P22002+Q02485+P27732); experiment: as §1, with “Wistar rat brain slices” for “human U373MG cells”, “edema formation” for “cell viability”, “20” for “1”, “90 mins” for “16 hrs by alamar blue assay”; parameters: scale not given: the % may be the effect or the level left; settings: 1.5 h
[13] = target: T2, Voltage-gated L-type calcium channel; experiment: as §1, with “Wistar rat brain slices” for “human U373MG cells”, “LDH release” for “cell viability”, “20” for “1”, “90 mins” for “16 hrs”, “spectrophotometric” for “alamar blue”; parameters: scale not given: the % may be the effect or the level left; settings: 1.5 h
Left cardiac atrium [14] = experiment: Negative inotropic activity in guinea pig left atrium assessed as decrease in developed tension at 0.001 to 100 uM relative to control; assay type: ADME, tissue-based; settings: Cavia porcellus
Left cardiac atrium [15] = experiment: Negative inotropic activity in guinea pig left atrium assessed as decrease in developed tension at 10^-4 M relative to control; assay type: ADME, tissue-based, Cavia porcellus; parameters: scale not given: the % may be the effect or the level left; settings: 100 µM
Aorta [16] = experiment: Inhibition of calcium-induced contraction in K+-depolarized guinea pig aortic strips at 5 x 10^-5 M relative to control; assay type: tissue-based; settings: Cavia porcellus
Left cardiac atrium [17] = experiment: Negative inotropic activity in guinea pig left atrium assessed as decrease in developed tension at 5 x 10^-5 M relative to control; assay type: ADME, tissue-based, Cavia porcellus; parameters: scale not given: the % may be the effect or the level left; settings: 50 µM
Left cardiac atrium [18] = experiment: Negative inotropic activity in guinea pig left atrium assessed as decrease in developed tension at 10^-5 M relative to control; parameters: scale not given: the % may be the effect or the level left; settings: 10 µM
[19] = tested on: Left cardiac atrium (Cavia porcellus); experiment: Negative inotropic activity in guinea pig left atrium assessed as decrease in developed tension
Left cardiac atrium [20] = experiment: Negative inotropic activity in guinea pig left atrium assessed as decrease in developed tension at 5 x 10^-7 M relative to control; assay type: ADME, tissue-based, Cavia porcellus; parameters: scale not given: the % may be the effect or the level left; settings: 0.5 µM
Right cardiac atrium [21] = experiment: Negative inotropic activity in guinea pig right atrium assessed as decrease in developed tension at 10^-5 M relative to control; assay type: ADME, tissue-based, Cavia porcellus; parameters: scale not given: the % may be the effect or the level left; settings: 10 µM

Compound: CCOC(=O)C1=C(C)NC(C)=C(C(=O)OCC)C1c1c(-c2ccc(F)cc2)nc2sc(C)cn12
EC50 (Right cardiac atrium [1]): 23 nM | Activity [2]: 43.1% | Activity (Left cardiac atrium [3]): 37% | Activity [4]: 9.1% | Activity [5]: 13.2% | Activity (Right cardiac atrium [6]): 86% | inhibition at 100 µM (Aorta [7]): 12% | Activity [8]: 28.9%

Compound: C=CCOC(=O)C1=C(C)NC(C)=C(C(=O)OCC=C)C1c1c(-c2cc(OC)c([N+](=O)[O-])cc2OC)nc2sccn12
Activity (Right cardiac atrium [9]): 92% | EC50 (Right cardiac atrium [1]): 2380 nM | Activity [2]: 52.3% | Ratio EC50 [10]: 95 | Activity (Left cardiac atrium [11]): 96% | Activity [4]: < 5% | Activity [5]: < 5% | Activity [12]: 82% | Activity [13]: 51.2% | inhibition at 100 µM (Aorta [7]): 15% | Activity [8]: 40.6% | EC50 (Left cardiac atrium [14]): 25 nM

Compound: CCOC(=O)C1=C(C)NC(C)=C(C(=O)OCC)C1c1c(-c2ccc(Cl)c([N+](=O)[O-])c2)nc2sc(C)cn12
Activity (Right cardiac atrium [9]): 50% | EC50 (Right cardiac atrium [1]): 8480 nM | Activity [2]: < 5% | Ratio EC50 [10]: 25 to 56 | Activity (Left cardiac atrium [11]): 64% | Activity [4]: < 5% | Activity [5]: < 5% | Activity [12]: < 5% | Activity [13]: < 5% | inhibition at 100 µM (Aorta [7]): 24% | Activity [8]: < 5% | EC50 (Left cardiac atrium [14]): 190 nM

Compound: CCOC(=O)C1=C(C)NC(C)=C(C(=O)OCC)C1c1c(-c2ccc(F)cc2)nc2sc(Cl)cn12
Activity (Right cardiac atrium [9]): 83% | EC50 (Right cardiac atrium [1]): 1730 nM | Activity [2]: 47.5% | Activity (Left cardiac atrium [3]): 62% | Ratio EC50 [10]: 25 to 56 | Activity [4]: 32.6% | Activity [5]: 33.7% | Activity [12]: < 5% | Activity [13]: 61.9% | inhibition at 100 µM (Aorta [7]): 3% | Activity [8]: 44.9% | EC50 (Left cardiac atrium [14]): 49 nM

Compound: CCOC(=O)C1=C(C)NC(C)=C(C(=O)OCC)C1c1c(-c2ccccc2F)nc2sccn12
Activity (Right cardiac atrium [9]): 86% | EC50 (Right cardiac atrium [1]): 980 nM | Activity [2]: 62.2% | Activity [4]: < 5% | Activity [5]: 36.8% | Activity (Left cardiac atrium [17]): 55% | inhibition at 50 µM (Aorta [16]): 17% | Activity [8]: 53.2% | EC50 (Left cardiac atrium [14]): 5150 nM

Compound: CCOC(=O)C1=C(C)NC(C)=C(C(=O)OCC)C1c1c(-c2cc(OC)ccc2OC)nc2sc(C)cn12
Activity (Right cardiac atrium [9]): 78% | EC50 (Right cardiac atrium [1]): 4810 nM | Activity [2]: < 5% | Ratio EC50 [10]: 20 | Activity [4]: < 5% | Activity [5]: < 5% | Activity (Left cardiac atrium [18]): 89% | inhibition at 100 µM (Aorta [7]): 43% | Activity [8]: < 5% | EC50 (Left cardiac atrium [14]): 250 nM

Continued, in another order:

EC50 (Right cardiac atrium [1]): 1730 nM | Activity (Right cardiac atrium [6]): 94% | Activity (Left cardiac atrium [15]): 73% | EC50 (Left cardiac atrium [14]): 3500 nM
Compound: CCOC(=O)C1=C(C)NC(C)=C(C(=O)OCC)C1c1c(-c2ccc(Cl)cc2)nc2sc(Cl)cn12
Activity [2]: 47.1% | Activity [4]: < 5% | Activity [5]: < 5% | inhibition at 100 µM (Aorta [7]): 45% | Activity [8]: 25.1%

Activity (Right cardiac atrium [9]): 80% | EC50 (Right cardiac atrium [1]): 640 nM | Activity (Left cardiac atrium [3]): 93% | EC50 (Left cardiac atrium [14]): 25 nM
Compound: CCOC(=O)C1=C(C)NC(C)=C(C(=O)OCC)C1c1c(-c2cc(OC)cc(OC)c2)nc2sc(Br)cn12
Activity [2]: 42.4% | Ratio EC50 [10]: < 10 | Activity [4]: < 5% | Activity [5]: 29.6% | Activity [12]: < 5% | Activity [13]: 14.5% | inhibition at 50 µM (Aorta [16]): 7% | Activity [8]: 17.4%

Activity (Right cardiac atrium [9]): 90% | EC50 (Right cardiac atrium [1]): 310 nM | Activity (Left cardiac atrium [11]): 39%
Compound: CCOC(=O)C1=C(C)NC(C)=C(C(=O)OCC)C1c1c(-c2ccc(OC)c(OC)c2)nc2sc(Br)cn12
Activity [2]: 33.4% | Activity [4]: 9% | Activity [5]: 55.1% | Activity [12]: 89.1% | Activity [13]: 57.8% | inhibition at 50 µM (Aorta [16]): 5% | Activity [8]: 18.2%

Activity (Right cardiac atrium [9]): 25% | Activity (Left cardiac atrium [17]): 37%
Compound: CCOC(=O)C1=C(C)NC(C)=C(C(=O)OCC)C1c1c(-c2ccc(F)cc2)nc2sc(Br)cn12
Activity [2]: < 5% | Activity [4]: < 5% | Activity [5]: < 5% | inhibition at 50 µM (Aorta [16]): 7% | Activity [8]: < 5%

Activity (Right cardiac atrium [9]): 35% | Activity (Left cardiac atrium [3]): 33%
Compound: CCOC(=O)C1=C(C)NC(C)=C(C(=O)OCC)C1c1c(-c2c(F)cccc2F)nc2sccn12
Activity [2]: 27.7% | Activity [4]: < 5% | Activity [5]: < 5% | inhibition at 100 µM (Aorta [7]): 28% | Activity [8]: 19.5%

Activity (Right cardiac atrium [9]): 40% | EC50 [19]: 1470 nM | Activity (Left cardiac atrium [20]): 67% | Activity (Right cardiac atrium [21]): 58% | EC50 (Left cardiac atrium [14]): 33 nM
Compound: CCOC(=O)C1=C(C)NC(C)=C(C(=O)OCC)C1c1c(-c2cc([N+](=O)[O-])c(Cl)cc2Cl)nc2sc(CC)cn12
Activity [2]: 41.6% | Activity [4]: 21.2% | Activity [5]: 26.7% | Activity [12]: < 5% | Activity [13]: 18% | inhibition at 100 µM (Aorta [7]): 15% | Activity [8]: 14.7%
